Structures are written as SMILES.

Assay [1] deals with T1, Toll-like receptor 1/2 (Homo sapiens, UniProt O60603+Q15399). In words: Agonist activity at TLR1/TLR2 in human THP-1 derived macrophages assessed as stimulation of TNF alpha release measured for 4 hrs by ELISA based assay relative to diprovocim-1. Type of assay: cell-based. Details: Activity: concentration or dose not given beside the values. Particulars: filed as agonist. The method in brief:
(§1)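 THP-1 cells differentiated with 100 nM PMA in RPMI/10% FBS for 24 h, washed, then rested 24 h in fresh medium. Seeded at 0.5 × 10⁵ cells/well and exposed to graded compound concentrations for 4 h, with final DMSO held at 0.1%. LPS served as positive control and DMSO as negative control. Supernatant human TNF-α was read by ELISA. EC50 from duplicate means.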
In general terms: In an ELISA, binding on a coated surface is turned into a signal by an enzyme label.

Assay [2] concerns the target Toll-like receptor 1/2 (Mus musculus, UniProt Q9EPQ1+Q9QUN7). Briefly: Agonist activity at TLR1/TLR2 in wild type C57BL/6J mouse macrophages assessed as stimulation of TNF alpha release measured for 4 hrs by ELISA based assay. The assay is classed as cell-based, Macrophage. The method in brief:
(§2)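 Thioglycolate-elicited peritoneal macrophages from wild type C57BL/6J mice, harvested by PBS lavage 4 d after i.p. 4% thioglycolate. Cultured in DMEM/10% FBS at 37 °C, 5% CO2, seeded at 1 × 10⁵ cells/well and exposed to graded compound concentrations for 4 h, with final DMSO ≤0.5% held constant. LPS served as positive control. Supernatant mouse TNF-α was read by ELISA. EC50 from duplicate means.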

Assay [3] concerns the target T1, Toll-like receptor 1/2. In words: Agonist activity at TLR1/TLR2 in human THP-1 derived macrophages assessed as stimulation of TNF alpha release measured for 4 hrs by ELISA based assay. Type of assay: cell-based. In a few lines:
as §1

The target of assay [4] is Toll-like receptor 1/2 (Mus musculus) (UniProt Q9QUN7+Q9EPQ1). Briefly: Agonist activity at TLR1/TLR2 in wild type C57BL/6J mouse macrophages assessed as stimulation of TNF alpha release measured for 4 hrs by ELISA based assay relative to diprovocim-1. The assay is classed as cell-based. More on the design: Activity: concentration or dose not given beside the values. Particulars: Macrophage, filed as agonist. The method in brief:
as §2

Toll-like receptor 1/2 (Mus musculus, UniProt Q9EPQ1+Q9QUN7), sequence (Q9QUN7 whole entry): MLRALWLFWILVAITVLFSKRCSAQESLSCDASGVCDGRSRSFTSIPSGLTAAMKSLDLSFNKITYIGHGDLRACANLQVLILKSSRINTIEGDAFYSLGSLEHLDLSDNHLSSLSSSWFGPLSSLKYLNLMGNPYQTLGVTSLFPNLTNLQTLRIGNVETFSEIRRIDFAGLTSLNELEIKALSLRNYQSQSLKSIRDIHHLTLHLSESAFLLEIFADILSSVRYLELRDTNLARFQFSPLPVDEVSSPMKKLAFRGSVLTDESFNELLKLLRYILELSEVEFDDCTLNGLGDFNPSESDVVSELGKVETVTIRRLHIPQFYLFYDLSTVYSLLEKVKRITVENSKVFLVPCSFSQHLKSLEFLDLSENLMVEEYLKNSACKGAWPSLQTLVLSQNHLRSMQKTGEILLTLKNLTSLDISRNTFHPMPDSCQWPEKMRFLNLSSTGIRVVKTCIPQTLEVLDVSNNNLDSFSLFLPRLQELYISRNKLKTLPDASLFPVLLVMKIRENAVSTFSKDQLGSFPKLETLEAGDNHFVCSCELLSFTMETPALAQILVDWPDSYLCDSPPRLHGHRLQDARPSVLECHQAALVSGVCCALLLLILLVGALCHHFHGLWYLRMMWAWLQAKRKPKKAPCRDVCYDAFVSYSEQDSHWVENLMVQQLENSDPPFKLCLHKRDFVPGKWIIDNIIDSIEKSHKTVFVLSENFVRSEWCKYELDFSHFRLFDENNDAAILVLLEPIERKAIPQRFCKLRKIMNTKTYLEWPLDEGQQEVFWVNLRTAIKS
Toll-like receptor 1/2 (Mus musculus, UniProt Q9EPQ1+Q9QUN7), sequence (Q9EPQ1 whole entry): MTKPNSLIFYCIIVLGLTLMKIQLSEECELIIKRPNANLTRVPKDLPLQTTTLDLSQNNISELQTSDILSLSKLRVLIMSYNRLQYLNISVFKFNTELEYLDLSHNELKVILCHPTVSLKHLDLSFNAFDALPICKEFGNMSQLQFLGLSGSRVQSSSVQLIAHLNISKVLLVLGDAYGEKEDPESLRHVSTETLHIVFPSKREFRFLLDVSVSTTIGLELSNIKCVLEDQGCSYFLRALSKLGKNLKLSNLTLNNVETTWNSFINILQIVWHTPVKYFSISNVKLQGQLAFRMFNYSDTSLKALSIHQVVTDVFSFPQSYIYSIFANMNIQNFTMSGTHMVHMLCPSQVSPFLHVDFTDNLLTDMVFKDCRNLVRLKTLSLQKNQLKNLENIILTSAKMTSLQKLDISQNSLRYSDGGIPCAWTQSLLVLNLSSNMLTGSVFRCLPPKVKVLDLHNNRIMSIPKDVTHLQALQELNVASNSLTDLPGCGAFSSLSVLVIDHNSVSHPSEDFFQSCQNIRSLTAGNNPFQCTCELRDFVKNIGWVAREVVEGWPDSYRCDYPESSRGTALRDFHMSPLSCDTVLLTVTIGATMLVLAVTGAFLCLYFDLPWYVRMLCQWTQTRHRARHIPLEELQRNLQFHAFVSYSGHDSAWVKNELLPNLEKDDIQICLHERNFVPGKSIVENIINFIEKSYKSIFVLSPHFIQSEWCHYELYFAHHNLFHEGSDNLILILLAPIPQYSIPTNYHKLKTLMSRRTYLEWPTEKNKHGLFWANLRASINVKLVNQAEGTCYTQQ
T1 sequence (O60603 whole entry): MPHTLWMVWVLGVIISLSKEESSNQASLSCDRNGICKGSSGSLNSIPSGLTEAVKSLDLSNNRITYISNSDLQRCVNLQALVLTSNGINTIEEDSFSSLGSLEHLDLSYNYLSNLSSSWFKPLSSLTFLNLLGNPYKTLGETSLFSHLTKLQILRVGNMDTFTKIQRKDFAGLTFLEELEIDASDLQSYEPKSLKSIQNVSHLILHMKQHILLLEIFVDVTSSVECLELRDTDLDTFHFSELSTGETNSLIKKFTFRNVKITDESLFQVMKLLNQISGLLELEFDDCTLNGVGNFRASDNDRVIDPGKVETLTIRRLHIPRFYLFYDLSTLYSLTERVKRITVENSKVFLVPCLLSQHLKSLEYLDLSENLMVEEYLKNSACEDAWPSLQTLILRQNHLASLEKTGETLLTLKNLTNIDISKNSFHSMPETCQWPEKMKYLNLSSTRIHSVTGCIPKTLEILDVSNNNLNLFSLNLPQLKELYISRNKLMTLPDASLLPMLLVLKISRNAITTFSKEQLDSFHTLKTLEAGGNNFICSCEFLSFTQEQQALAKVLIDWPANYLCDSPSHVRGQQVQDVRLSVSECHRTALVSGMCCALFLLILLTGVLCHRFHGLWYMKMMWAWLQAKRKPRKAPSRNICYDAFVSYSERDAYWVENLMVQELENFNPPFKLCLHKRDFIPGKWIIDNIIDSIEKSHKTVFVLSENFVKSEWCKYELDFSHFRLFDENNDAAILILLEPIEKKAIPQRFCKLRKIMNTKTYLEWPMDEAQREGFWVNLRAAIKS
T1 sequence (Q15399 whole entry): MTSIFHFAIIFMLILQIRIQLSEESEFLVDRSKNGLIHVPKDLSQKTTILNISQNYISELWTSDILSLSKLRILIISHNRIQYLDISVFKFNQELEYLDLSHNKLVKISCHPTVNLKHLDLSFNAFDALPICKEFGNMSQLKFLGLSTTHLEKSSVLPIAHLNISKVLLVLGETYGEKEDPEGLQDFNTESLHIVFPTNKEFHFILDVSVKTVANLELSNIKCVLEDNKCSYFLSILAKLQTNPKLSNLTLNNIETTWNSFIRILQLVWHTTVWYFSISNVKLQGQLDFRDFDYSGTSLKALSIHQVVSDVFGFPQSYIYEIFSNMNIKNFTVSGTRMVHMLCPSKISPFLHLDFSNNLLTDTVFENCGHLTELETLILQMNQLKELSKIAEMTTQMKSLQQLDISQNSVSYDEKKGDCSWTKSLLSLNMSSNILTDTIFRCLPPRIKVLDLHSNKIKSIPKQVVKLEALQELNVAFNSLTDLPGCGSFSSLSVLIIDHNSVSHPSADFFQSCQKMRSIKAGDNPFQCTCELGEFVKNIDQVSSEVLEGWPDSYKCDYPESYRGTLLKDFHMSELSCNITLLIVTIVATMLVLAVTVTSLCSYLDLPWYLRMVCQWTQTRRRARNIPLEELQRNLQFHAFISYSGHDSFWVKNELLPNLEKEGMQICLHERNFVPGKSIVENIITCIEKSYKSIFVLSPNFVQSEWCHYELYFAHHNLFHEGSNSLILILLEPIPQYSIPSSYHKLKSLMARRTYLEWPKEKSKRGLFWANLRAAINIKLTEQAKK

For `COC(=O)CCOCCOCCOCCNC(=O)[C@@H]1CN(C(=O)c2ccc(C(=O)N3C[C@@H](C(=O)N[C@H]4C[C@@H]4c4ccccc4)[C@H](C(=O)N[C@H]4C[C@@H]4c4ccccc4)C3)cc2)C[C@H]1C(=O)N[C@H]1C[C@@H]1c1ccccc1`, the Activity in assay [1] was 110%. Moreover, the EC50 – broadly, the concentration needed to bring the measured effect to its halfway point – in assay [2] was above 500 nM.
For the molecule `COC(=O)CCCCCCCCCNC(=O)[C@@H]1CN(C(=O)c2ccc(C(=O)N3C[C@@H](C(=O)N[C@H]4C[C@@H]4c4ccccc4)[C@H](C(=O)N[C@H]4C[C@@H]4c4ccccc4)C3)cc2)C[C@H]1C(=O)N[C@H]1C[C@@H]1c1ccccc1`, the EC50 amounted to 0.37 nM in assay [3] and 17 nM in assay [2].
In the case of `O=C(NCCCCCCCCCCO)[C@@H]1CN(C(=O)c2ccc(C(=O)N3C[C@@H](C(=O)N[C@H]4C[C@@H]4c4ccccc4)[C@H](C(=O)N[C@H]4C[C@@H]4c4ccccc4)C3)cc2)C[C@H]1C(=O)N[C@H]1C[C@@H]1c1ccccc1`, the EC50 stood at 0.5 nM in assay [3] and 50 nM in assay [2].
For `CCCCCCCCNC(=O)[C@@H]1CN(C(=O)c2ccc(C(=O)N3C[C@@H](C(=O)N[C@H]4C[C@@H]4c4ccccc4)[C@H](C(=O)N[C@H]4C[C@@H]4c4ccccc4)C3)cc2)C[C@H]1C(=O)N[C@H]1C[C@@H]1c1ccccc1`, the values for the 50% effective concentration (EC50) in assay [3] and in assay [2] were 0.33 nM and 540 nM, respectively. Besides, the Emax (in general, the size of the effect at its maximum, as opposed to the concentration needed) turned out to be 100% in assay [1] and 240% in assay [4].
The matching figures for `CCNC(=O)[C@@H]1CN(C(=O)c2ccc(C(=O)N3C[C@@H](C(=O)N[C@H]4C[C@@H]4c4ccccc4)[C@H](C(=O)N[C@H]4C[C@@H]4c4ccccc4)C3)cc2)C[C@H]1C(=O)N[C@H]1C[C@@H]1c1ccccc1`: 17 nM, 360 nM, 90% and 130%.
The matching figures for `CCCCNC(=O)[C@@H]1CN(C(=O)c2ccc(C(=O)N3C[C@@H](C(=O)N[C@H]4C[C@@H]4c4ccccc4)[C@H](C(=O)N[C@H]4C[C@@H]4c4ccccc4)C3)cc2)C[C@H]1C(=O)N[C@H]1C[C@@H]1c1ccccc1`: 2 nM, 30 nM, 120% and 150%.
The matching figures for `CCCCCCNC(=O)[C@@H]1CN(C(=O)c2ccc(C(=O)N3C[C@@H](C(=O)N[C@H]4C[C@@H]4c4ccccc4)[C@H](C(=O)N[C@H]4C[C@@H]4c4ccccc4)C3)cc2)C[C@H]1C(=O)N[C@H]1C[C@@H]1c1ccccc1`: 0.25 nM, 80 nM, 100% and 150%.
Take `COC(=O)CCCCCCCNC(=O)[C@@H]1CN(C(=O)c2ccc(C(=O)N3C[C@@H](C(=O)N[C@H]4C[C@@H]4c4ccccc4)[C@H](C(=O)N[C@H]4C[C@@H]4c4ccccc4)C3)cc2)C[C@H]1C(=O)N[C@H]1C[C@@H]1c1ccccc1`: the concentration for a half-maximal effect (EC50) is 3.8 nM in assay [3] and 240 nM in assay [2].
For the molecule `O=C(O)[C@@H]1CN(C(=O)c2ccc(C(=O)N3C[C@@H](C(=O)N[C@H]4C[C@@H]4c4ccccc4)[C@H](C(=O)N[C@H]4C[C@@H]4c4ccccc4)C3)cc2)C[C@H]1C(=O)N[C@H]1C[C@@H]1c1ccccc1`, the EC50 was 200 nM in assay [3] and above 5000 nM in assay [2]. Moreover, the Activity in assay [1] is 110%.
Consider `CCCCCCCCCCCCCCNC(=O)[C@@H]1CN(C(=O)c2ccc(C(=O)N3C[C@@H](C(=O)N[C@H]4C[C@@H]4c4ccccc4)[C@H](C(=O)N[C@H]4C[C@@H]4c4ccccc4)C3)cc2)C[C@H]1C(=O)N[C@H]1C[C@@H]1c1ccccc1`, for which the EC50 in assay [3] was determined as 0.1 nM; in assay [2] it was 1.1 nM. For the same molecule, the Emax was 150% in assay [1] and 100% in assay [4].
The matching figures for `CCCCCCCCCCNC(=O)[C@@H]1CN(C(=O)c2ccc(C(=O)N3C[C@@H](C(=O)N[C@H]4C[C@@H]4c4ccccc4)[C@H](C(=O)N[C@H]4C[C@@H]4c4ccccc4)C3)cc2)C[C@H]1C(=O)N[C@H]1C[C@@H]1c1ccccc1`: 0.1 nM, 650 nM, 100% and 260%.
As to `CN(CC(=O)OCCCCCCCCCCCCNC(=O)[C@@H]1CN(C(=O)c2ccc(C(=O)N3C[C@@H](C(=O)N[C@H]4C[C@@H]4c4ccccc4)[C@H](C(=O)N[C@H]4C[C@@H]4c4ccccc4)C3)cc2)C[C@H]1C(=O)N[C@H]1C[C@@H]1c1ccccc1)C(=O)OC(C)(C)C`, the Activity in assay [1] came to 100%; in assay [4], 110%.
Take `CCCCCCCCCCCCCCCCNC(=O)[C@@H]1CN(C(=O)c2ccc(C(=O)N3C[C@@H](C(=O)N[C@H]4C[C@@H]4c4ccccc4)[C@H](C(=O)N[C@H]4C[C@@H]4c4ccccc4)C3)cc2)C[C@H]1C(=O)N[C@H]1C[C@@H]1c1ccccc1`: the EC50 in assay [3] was 0.5 nM; in assay [2], 2.6 nM. For the same molecule, the maximum response (Emax) amounted to 110% in assay [1] and 75% in assay [4].
As for `CC(C)(C)OC(=O)NNC(=O)OCCCCCCCCCCCCNC(=O)[C@@H]1CN(C(=O)c2ccc(C(=O)N3C[C@@H](C(=O)N[C@H]4C[C@@H]4c4ccccc4)[C@H](C(=O)N[C@H]4C[C@@H]4c4ccccc4)C3)cc2)C[C@H]1C(=O)N[C@H]1C[C@@H]1c1ccccc1`, the Activity in assay [1] is 100%; in assay [4] it was 220%.
Consider `CCCCCCCCCCCCNC(=O)[C@@H]1CN(C(=O)c2ccc(C(=O)N3C[C@@H](C(=O)N[C@H]4C[C@@H]4c4ccccc4)[C@H](C(=O)N[C@H]4C[C@@H]4c4ccccc4)C3)cc2)C[C@H]1C(=O)N[C@H]1C[C@@H]1c1ccccc1`, for which the figures for the concentration for a half-maximal effect (EC50) in assay [3] and in assay [2] were 0.1 nM and 2.1 nM, respectively. The maximum response (Emax) is 110% in assay [1] and 100% in assay [4].
Take `CC(C)(C)OC(=O)c1ccc(C(=O)NCCOCCCCCCCCCCCCNC(=O)[C@@H]2CN(C(=O)c3ccc(C(=O)N4C[C@@H](C(=O)N[C@H]5C[C@@H]5c5ccccc5)[C@H](C(=O)N[C@H]5C[C@@H]5c5ccccc5)C4)cc3)C[C@H]2C(=O)N[C@H]2C[C@@H]2c2ccccc2)cc1`: the values for the Activity in assay [1] and in assay [4] were 110% and 160%, respectively.
For `CC(C)(C)OC(=O)CCOCCOCCOCCNC(=O)[C@@H]1CN(C(=O)c2ccc(C(=O)N3C[C@@H](C(=O)N[C@H]4C[C@@H]4c4ccccc4)[C@H](C(=O)N[C@H]4C[C@@H]4c4ccccc4)C3)cc2)C[C@H]1C(=O)N[C@H]1C[C@@H]1c1ccccc1`, the 50% effective concentration (EC50) in assay [2] stood at 500 nM.
Take `COC(=O)CCCCCCCCCCCNC(=O)[C@@H]1CN(C(=O)c2ccc(C(=O)N3C[C@@H](C(=O)N[C@H]4C[C@@H]4c4ccccc4)[C@H](C(=O)N[C@H]4C[C@@H]4c4ccccc4)C3)cc2)C[C@H]1C(=O)N[C@H]1C[C@@H]1c1ccccc1`: in assay [3], the half-maximal effective concentration (EC50) is 0.2 nM. For the same molecule, the Activity in assay [1] and in assay [4] was 100% in each case.

These data come from ChEMBL document CHEMBL5143728, “Next-Generation Diprovocims with Potent Human and Murine TLR1/TLR2 Agonist Activity That Activate the Innate and Adaptive Immune Response” (J Med Chem, 2022).
